Assays:
Format in all cases: binding
[1] = molecular target: T1, P450cam (cytochrome P450cam), WT (Pseudomonas putida, UniProt P00183, C335A/Y97F); assay: constant-volume visible difference spectrophotometric titration
T1 sequence (P00183 2-415 Y97F/C335A): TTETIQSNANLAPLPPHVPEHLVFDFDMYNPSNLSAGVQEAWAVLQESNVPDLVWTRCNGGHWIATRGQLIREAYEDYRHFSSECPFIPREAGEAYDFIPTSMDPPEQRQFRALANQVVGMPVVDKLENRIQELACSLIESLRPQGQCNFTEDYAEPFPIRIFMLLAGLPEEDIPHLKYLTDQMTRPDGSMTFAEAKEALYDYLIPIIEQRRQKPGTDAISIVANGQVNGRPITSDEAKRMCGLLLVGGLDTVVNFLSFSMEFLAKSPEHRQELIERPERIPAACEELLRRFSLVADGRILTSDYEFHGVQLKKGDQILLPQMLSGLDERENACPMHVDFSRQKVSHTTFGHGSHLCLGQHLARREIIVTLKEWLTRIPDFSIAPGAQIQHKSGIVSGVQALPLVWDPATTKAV
In short: (§1)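 Substrate-bound protein solution was exchanged into substrate-free solution at the same protein concentration, and visible difference spectra were recorded. KD was obtained by fitting to a single-site binding model. This method applied to the camphor-analogue test compounds.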

[2] = molecular target: T2, P450cam (cytochrome P450cam), WT (Pseudomonas putida, UniProt P00183, C335A); assay: as above
T2 sequence (P00183 2-415 C335A): T1 sequence (P00183 2-415 Y97F/C335A)
In short: as §1

[3] = molecular target: T2, P450cam (cytochrome P450cam), WT; assay: visible spectrophotometric titration
[4] = molecular target: T1, P450cam (cytochrome P450cam), WT; assay: visible spectrophotometric titration

Row | Compound | Kd [1] [µM] | Kd [2] [µM] | Kd [3] [nM] | Kd [4] [µM]
1 | CC1(C)C2CCC1(C)C(O)C2 (racemic) [isoborneol] | 1.2 ± 0.3 | 10.9 ± 3.4 | – | –
2 | CC12CCC(CC1)C2(C)C [camphane] | 10.7 ± 3.3 | 18.7 ± 2.5 | – | –
3 | CC1(C)[C@@H]2CC[C@@]1(C)C(=O)C2 [d-camphor] | – | – | 1800 ± 800 | 3.5 ± 0.6

Source: paper PMC5816979 (Biochemistry, 2017)
